The source made the active and inactive calls. No cut-off for these calls is given here.
Legend:
[1] = system: PC-9; assay: Cytotoxicity against RET deficient human PC9 cells supplemented with fresh medium containing compound for every 2 to 3 days measured during compound dosing; format: functional, cell-based
Method in brief: (§1)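 Human RET-negative lines were seeded in six-well plates at 10000 cells/well, in 5% FCS (Nthy-ori-3-1) or 10% FCS (BCPAP, 8505-C, CALU-1, A549, PC-9). Drug or vehicle was added the day after plating, with medium changed every 2–3 days. Cells were counted every 2–3 days. IC50 was fitted from the last day of the growth curves.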

[2] = system: Mus musculus; assay: In vivo inhibition of RET isoform 9 C634Y mutant transfected in mouse NIH/3T3 cells implanted BALB/c nu/nu mouse assessed as reduction in MAPK phosphorylation in tumor at 1 mg/kg, po administered once daily via gavage for 3 days measured 3 hrs post-last dose by Western blot analysis
[3] = Cytotoxicity against RET deficient human Nthy-ori 3-1 cells supplemented with fresh medium containing compound for every 2 to 3 days measured during compound dosing; format: cell-based; method in brief: as §1
[4] = system: BaF3; assay: Inhibition of NCOA4/RET […] (unknown origin) expressed in mouse BAF3 cells assessed as reduction in RET phosphorylation at Y905 residue at 0.3 to 30 nM measured after 2 hrs by Western blot analysis; format: cell-based; conditions: Homo sapiens
Method in brief: (§2)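 Ba/F3 cells stably expressing long-isoform RET-51 mutants (electroporation), cultured in RPMI/10% FCS without IL-3; RET phosphorylation read by Western blot with anti-phospho-Y905 and anti-phospho-Y1062 antibodies, ECL detection.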

[5] = system: Mus musculus; assay: In vivo inhibition of RET isoform 9 C634Y mutant transfected in mouse NIH/3T3 cells implanted BALB/c nu/nu mouse assessed as reduction in RET phosphorylation at Y905 residue at 3 mg/kg, po administered once daily via gavage for 2 days measured 3 hrs post-last dose by Western blot analysis
[6] = target: Centrosomal protein 43/RET (Homo sapiens) (UniProt P07949+O95684); assay: Inhibition of FGFR1OP/RET isoform 9 (unknown origin) expressed in mouse NIH/3T3 cells assessed as reduction in RET phosphorylation at Y905 residue at 1 to 100 nM measured after 2 hrs by Western blot analysis; format: cell-based
Chain of Centrosomal protein 43/RET (Homo sapiens) (O95684 whole entry, looked up, canonical isoform): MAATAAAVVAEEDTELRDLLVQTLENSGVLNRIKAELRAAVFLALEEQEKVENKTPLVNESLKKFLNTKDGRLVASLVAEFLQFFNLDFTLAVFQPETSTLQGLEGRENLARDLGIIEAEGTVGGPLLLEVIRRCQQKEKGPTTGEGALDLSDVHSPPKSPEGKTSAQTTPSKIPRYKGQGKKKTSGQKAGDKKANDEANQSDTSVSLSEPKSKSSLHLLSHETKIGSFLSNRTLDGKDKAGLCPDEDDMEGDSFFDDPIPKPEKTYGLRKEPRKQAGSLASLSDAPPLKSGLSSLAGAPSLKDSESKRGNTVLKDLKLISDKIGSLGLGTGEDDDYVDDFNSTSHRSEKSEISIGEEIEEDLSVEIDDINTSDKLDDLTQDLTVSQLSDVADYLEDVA
Chain of Centrosomal protein 43/RET (Homo sapiens) (P07949 whole entry, looked up, canonical isoform): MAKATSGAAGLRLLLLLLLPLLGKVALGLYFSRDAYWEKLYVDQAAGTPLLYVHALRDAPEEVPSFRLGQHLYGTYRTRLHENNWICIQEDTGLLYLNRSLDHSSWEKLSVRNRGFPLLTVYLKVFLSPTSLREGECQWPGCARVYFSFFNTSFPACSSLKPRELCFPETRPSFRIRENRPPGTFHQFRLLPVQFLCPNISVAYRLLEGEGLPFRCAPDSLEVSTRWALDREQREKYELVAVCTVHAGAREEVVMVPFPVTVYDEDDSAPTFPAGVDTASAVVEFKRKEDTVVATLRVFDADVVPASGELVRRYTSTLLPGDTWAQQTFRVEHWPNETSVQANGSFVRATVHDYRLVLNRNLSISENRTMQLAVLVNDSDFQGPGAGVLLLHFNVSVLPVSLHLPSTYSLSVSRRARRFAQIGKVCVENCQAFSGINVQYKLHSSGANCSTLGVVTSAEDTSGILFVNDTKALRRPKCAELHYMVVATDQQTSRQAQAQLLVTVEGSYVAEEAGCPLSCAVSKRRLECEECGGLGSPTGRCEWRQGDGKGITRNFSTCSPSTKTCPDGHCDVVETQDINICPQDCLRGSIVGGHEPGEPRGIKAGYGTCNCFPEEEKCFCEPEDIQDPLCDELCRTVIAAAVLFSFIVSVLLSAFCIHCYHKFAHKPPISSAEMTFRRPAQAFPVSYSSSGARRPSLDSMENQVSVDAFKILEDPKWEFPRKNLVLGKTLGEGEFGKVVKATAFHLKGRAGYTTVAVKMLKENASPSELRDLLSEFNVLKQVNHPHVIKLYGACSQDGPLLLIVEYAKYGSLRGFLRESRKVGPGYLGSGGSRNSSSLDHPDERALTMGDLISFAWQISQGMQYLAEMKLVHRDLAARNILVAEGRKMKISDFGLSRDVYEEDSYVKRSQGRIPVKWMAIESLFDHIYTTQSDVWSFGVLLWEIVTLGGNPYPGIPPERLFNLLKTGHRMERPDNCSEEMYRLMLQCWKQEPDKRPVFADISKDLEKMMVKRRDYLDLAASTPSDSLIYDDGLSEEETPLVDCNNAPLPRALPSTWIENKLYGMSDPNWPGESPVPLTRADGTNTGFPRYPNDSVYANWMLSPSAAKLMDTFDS
Method in brief: (§3)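 Serum-starved RAT1 (RET point mutants) or NIH3T3 (RET rearrangements) cells expressing short RET-9 isoform, treated 2 h; 50 μg total lysate immunoblotted with anti-phospho-Y1062 and anti-phospho-Y905 RET antibodies, normalized to total RET; ECL detection. Compound from 50 mM DMSO stock diluted in growth medium.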

[7] = target: T1, SHC-transforming protein 1 (Homo sapiens) (UniProt P29353); assay: Effect on SHC phosphorylation in RET deficient human A549 cells at 1 to 100 nM measured after 2 hrs by western blot analysis; format: cell-based
T1 sequence (whole entry): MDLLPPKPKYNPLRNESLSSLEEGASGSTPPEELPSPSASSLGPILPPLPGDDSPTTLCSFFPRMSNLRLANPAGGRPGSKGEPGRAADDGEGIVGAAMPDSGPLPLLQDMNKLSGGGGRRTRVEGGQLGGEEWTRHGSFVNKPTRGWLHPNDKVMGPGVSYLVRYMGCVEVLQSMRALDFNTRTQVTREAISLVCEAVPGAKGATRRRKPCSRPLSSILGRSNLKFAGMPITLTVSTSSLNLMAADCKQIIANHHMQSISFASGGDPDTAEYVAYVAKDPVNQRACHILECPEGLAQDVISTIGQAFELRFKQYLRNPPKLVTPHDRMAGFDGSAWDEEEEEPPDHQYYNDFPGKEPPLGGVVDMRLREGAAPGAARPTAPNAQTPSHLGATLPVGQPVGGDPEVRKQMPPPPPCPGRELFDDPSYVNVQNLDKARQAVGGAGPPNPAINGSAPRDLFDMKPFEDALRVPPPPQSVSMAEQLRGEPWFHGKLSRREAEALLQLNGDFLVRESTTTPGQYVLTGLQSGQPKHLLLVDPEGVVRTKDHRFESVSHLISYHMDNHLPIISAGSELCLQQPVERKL

[8] = system: BCPAP; assay: Cytotoxicity against RET deficient human BCPAP cells supplemented with fresh medium containing compound for every 2 to 3 days measured during compound dosing; format: functional, cell-based; method in brief: as §1
[9] = Drug metabolism in BALB/c nu/nu mouse assessed as formation of demethylated metabolite at 10 mg/kg, po measured after 1 to 4 hrs by LC-MS analysis; format: ADME, organism-based; conditions: in vivo
[10] = system: BaF3; assay: Inhibition of NCOA4/RET […] (unknown origin) expressed in mouse BAF3 cells assessed as reduction in RET phosphorylation at Y1062 residue at 0.3 to 30 nM measured after 2 hrs by Western blot analysis; format: cell-based; conditions: Homo sapiens; method in brief: as §2
[11] = system: Mus musculus; assay: Antitumor activity against BALB/c nu/nu mouse implanted with mouse NIH/3T3 cells harboring HRAS G12V mutant assessed as reduction in tumor formation at 1 to 10 mg/kg, po administered once daily via gavage for 3 days; format: functional, organism-based
Method in brief: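 Nude mice (female BALB/c nu/nu, 6 weeks old) received subcutaneous dorsal inoculation (both sides) of NIH3T3 cells transformed by RET/C634Y (200000) or HRAS/G12V (50000). Four days later, before tumors appeared, mice were randomized to 1.0, 3.0 or 10 mg/kg/day oral gavage (8 mice/group) or vehicle (8 mice). Vehicle was 80% H2O, 19.875% Tween 20, 0.125% xanthan gum. Tumors were measured by caliper every 2–3 days, with volume = A×B²/2.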

[12] = system: Proto-oncogene tyrosine-protein kinase receptor Ret (Homo sapiens), P07949 [C634W]; assay: Inhibition of Ret isoform 9 C634W mutant in human TT cells assessed as reduction in phosphorylation at Y1062 residue at 0.3 to 30 nM measured after 2 hrs by Western blot analysis; format: cell-based
Chain of Proto-oncogene tyrosine-protein kinase receptor Ret (Homo sapiens), P07949 [C634W] (P07949 whole entry C634W, canonical isoform): as the sequence (P07949 whole entry, looked up, canonical isoform) above, with C634W counted along it

[13] = system: Mus musculus; assay: In vivo inhibition of RET isoform 9 C634R mutant transfected in mouse NIH/3T3 cells implanted BALB/c nu/nu mouse assessed as reduction in RET phosphorylation at Y905 residue in tumor at 1 mg/kg, po administered once daily via gavage for 3 days measured 3 hrs post-last dose by Western blot analysis; format: functional, organism-based
[14] = system: Proto-oncogene tyrosine-protein kinase receptor Ret (Homo sapiens), P07949 [M918T]; assay: Inhibition of RET isoform 9 M918T mutant (unknown origin) expressed in rat Rat1 assessed as reduction in RET phosphorylation at Y1062 residue at 1 to 100 nM measured after 2 hrs by Western blot analysis; format: cell-based; method in brief: as §3
Chain of Proto-oncogene tyrosine-protein kinase receptor Ret (Homo sapiens), P07949 [M918T] (P07949 whole entry M918T, canonical isoform): as the sequence (P07949 whole entry, looked up, canonical isoform) above, with M918T counted along it

[15] = system: Proto-oncogene tyrosine-protein kinase receptor Ret (Homo sapiens), P07949 [A883F]; assay: Inhibition of RET isoform 9 A883F mutant (unknown origin) expressed in rat Rat1 assessed as reduction in RET phosphorylation at Y1062 residue at 1 to 100 nM measured after 2 hrs by Western blot analysis; format: cell-based; method in brief: as §3
Chain of Proto-oncogene tyrosine-protein kinase receptor Ret (Homo sapiens), P07949 [A883F] (P07949 whole entry A883F, the tested form may be a part, canonical isoform): as the sequence (P07949 whole entry, looked up, canonical isoform) above, with A883F counted along it

[16] = target: Proto-oncogene tyrosine-protein kinase receptor Ret (Homo sapiens, UniProt P07949); assay: Binding affinity to recombinant phosphorylated RET kinase domain (705 to 1013 residues) (unknown origin) expressed in baculovirus infected Sf9 insect cells assessed as change in melting temperature at 40 uM measured over 240 mins by sypro orange dye based thermal shift assay
Chain of Proto-oncogene tyrosine-protein kinase receptor Ret (P07949 whole entry, the tested form may be a part): as the sequence (P07949 whole entry, looked up, canonical isoform) above

CC(C)(C)c1cc(NC(=O)Cc2ccc(-n3cnc4cc(-c5ccc(S(C)(=O)=O)cc5)ccc43)cc2)no1
IC50 [1]: > 100 nM
inhibition [2]: Active
IC50 [3]: > 100 nM
inhibition [4]: Active
inhibition [5]: Active
inhibition [6]: Active
Activity [7]: inactive
IC50 [8]: > 100 nM
Drug metabolism [9]: Metabolite_Notdetected
inhibition [10]: Active
Activity [11]: inactive
inhibition [12]: Active
inhibition [13]: Active
inhibition [14]: Active
inhibition [15]: Active
ΔTm [16]: 16 °C

Reference: ChEMBL document CHEMBL4354879, “Bioisosteric Discovery of NPA101.3, a Second-Generation RET/VEGFR2 Inhibitor Optimized for Single-Agent Polypharmacology” (J Med Chem, 2020)
